Laboratory results reported in ChEMBL document CHEMBL1641508, “Effect of structurally constrained oxime-ether linker on PPAR subtype selectivity: Discovery of a novel and potent series of PPAR-pan agonists” (Bioorg Med Chem, 2011).
Active and inactive are the calls of the source. The rule behind the calls is not given here.

How the values were obtained:
[1] = biological target: T1, Peroxisome proliferator-activated receptor alpha (Homo sapiens) (UniProt Q07869); test: Agonist activity at human PPARalpha expressed in HepG2 cells co-transfected with PPRE3-TK-luc assessed as beta-galactosidase activity after 20 to 22 hrs by luciferase based transactivation assay relative to WY-14643; type: functional, cell-based
T1 sequence (whole entry): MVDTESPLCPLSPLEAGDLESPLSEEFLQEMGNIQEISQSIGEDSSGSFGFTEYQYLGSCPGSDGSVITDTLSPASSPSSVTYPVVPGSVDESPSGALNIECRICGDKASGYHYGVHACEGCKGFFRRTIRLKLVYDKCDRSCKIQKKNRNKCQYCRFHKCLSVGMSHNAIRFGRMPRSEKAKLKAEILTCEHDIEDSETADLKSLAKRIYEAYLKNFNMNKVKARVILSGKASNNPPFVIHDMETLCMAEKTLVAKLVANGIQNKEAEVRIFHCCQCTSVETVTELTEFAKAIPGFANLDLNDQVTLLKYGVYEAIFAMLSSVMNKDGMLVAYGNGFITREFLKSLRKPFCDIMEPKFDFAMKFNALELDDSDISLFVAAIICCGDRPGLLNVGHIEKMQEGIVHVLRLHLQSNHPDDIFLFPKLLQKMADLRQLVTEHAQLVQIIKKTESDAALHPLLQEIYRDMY
Procedure, shortened: (§1)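 HepG2 (MEM, 10% FBS, NEAA, pyruvate, pen/strep) seeded 400,000 cells/well, transfected (Superfect) with pSG5 vector carrying full-length hPPAR cDNA plus PPRE3-TK-luc; 3 h at 37 °C, 5% CO2, then ligand-containing medium added, 20–22 h.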

[2] = biological target: T2, Peroxisome proliferator-activated receptor alpha (Homo sapiens, UniProt Q07869); test: Agonist activity at human PPARalpha expressed in HepG2 cells co-transfected with PPRE3-TK-luc assessed as beta-galactosidase activity after 20 to 22 hrs by luciferase based transactivation assay; type: functional, cell-based
T2 sequence (Q07869 whole entry): T1 sequence (whole entry)

[3] = biological target: T3, Peroxisome proliferator-activated receptor gamma (Homo sapiens, UniProt P37231); type: functional, cell-based, HepG2
T3 sequence (P37231 whole entry): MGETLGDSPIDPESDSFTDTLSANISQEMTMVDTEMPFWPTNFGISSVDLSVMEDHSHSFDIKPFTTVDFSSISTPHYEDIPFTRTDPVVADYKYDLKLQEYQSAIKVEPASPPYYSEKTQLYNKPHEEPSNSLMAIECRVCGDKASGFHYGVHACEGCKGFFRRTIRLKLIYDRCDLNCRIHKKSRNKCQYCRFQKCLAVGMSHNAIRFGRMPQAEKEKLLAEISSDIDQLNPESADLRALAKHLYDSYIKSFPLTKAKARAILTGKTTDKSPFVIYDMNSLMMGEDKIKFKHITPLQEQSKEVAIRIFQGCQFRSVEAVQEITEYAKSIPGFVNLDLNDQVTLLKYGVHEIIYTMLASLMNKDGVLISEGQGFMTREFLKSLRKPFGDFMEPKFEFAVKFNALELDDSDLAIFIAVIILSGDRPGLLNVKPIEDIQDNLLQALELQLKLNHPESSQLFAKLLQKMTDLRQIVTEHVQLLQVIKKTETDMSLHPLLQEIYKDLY

[4] = biological target: T4, Peroxisome proliferator-activated receptor delta (Homo sapiens) (UniProt Q03181); test: Agonist activity at human PPARdelta expressed in HepG2 cells co-transfected with PPRE3-TK-luc assessed as beta-galactosidase activity after 20 to 22 hrs by luciferase based transactivation assay relative to GW-501516; type: functional, cell-based; procedure, shortened: as §1
T4 sequence (whole entry): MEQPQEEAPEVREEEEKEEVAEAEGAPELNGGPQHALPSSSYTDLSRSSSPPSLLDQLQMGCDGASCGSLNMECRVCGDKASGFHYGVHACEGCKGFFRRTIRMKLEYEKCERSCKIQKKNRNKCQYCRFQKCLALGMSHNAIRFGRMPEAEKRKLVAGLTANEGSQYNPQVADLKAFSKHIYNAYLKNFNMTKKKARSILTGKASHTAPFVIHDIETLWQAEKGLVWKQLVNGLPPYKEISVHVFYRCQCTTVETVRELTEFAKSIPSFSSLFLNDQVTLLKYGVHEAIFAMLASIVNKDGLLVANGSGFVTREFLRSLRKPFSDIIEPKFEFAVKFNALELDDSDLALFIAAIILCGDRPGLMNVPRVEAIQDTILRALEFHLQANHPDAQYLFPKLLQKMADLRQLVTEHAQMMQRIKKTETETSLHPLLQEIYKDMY

[5] = biological target: T5, Peroxisome proliferator-activated receptor delta (Homo sapiens, UniProt Q03181); test: Agonist activity at human PPARdelta expressed in HepG2 cells co-transfected with PPRE3-TK-luc assessed as beta-galactosidase activity after 20 to 22 hrs by luciferase based transactivation assay; type: functional, cell-based
T5 sequence (Q03181 whole entry): T4 sequence (whole entry)

[6] = tested on: Mus musculus; test: Antihyperglycemic activity in db/db mouse assessed as reduction of serum glucose level at 10 mg/kg, po qd for 14 days relative to control; type: functional; design: scale not given: the % may be the effect or the level left
Procedure, shortened: (§2)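 Male db/db mice, 12–14 weeks, 30–40 g, tail-bled before the study. Groups of six were matched for plasma glucose, TG and TC. Dosing was oral once daily for 14 days, with vehicle 0.5% methylcellulose in water, and mice were fed ad libitum. About 1 h after the last dose, mice were tail-bled and serum/plasma glucose and TG measured. Values are % change versus vehicle-treated mice, mean ± SD (n = 6).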

[7] = tested on: Mus musculus; test: Antihyperlipidemic activity in db/db mouse assessed as reduction of serum triglyceride level at 10 mg/kg, po qd for 14 days relative to control; type: functional; design: scale not given: the % may be the effect or the level left; procedure, shortened: as §2
[8] = tested on: Syrian golden hamster; test: Antihyperlipidemic activity in high fat-high cholesterol-fructose fed hamster assessed as increase of serum HDL-cholesterol level at 10 mg/kg, po qd for 14 days; type: functional, organism-based; design: dose 10 mg/kg; conditions: Mesocricetus auratus
[9] = tested on: Syrian golden hamster; test: Antihyperlipidemic activity in high fat-high cholesterol-fructose fed hamster assessed as decrease of serum LDL-cholesterol level at 10 mg/kg, po qd for 14 days; type: functional, organism-based; design: dose 10 mg/kg; conditions: Mesocricetus auratus
[10] = tested on: Mus musculus; test: Antihyperglycemic activity in db/db mouse assessed as reduction of serum glucose level at 3 mg/kg, po qd for 14 days relative to control; type: functional; design: scale not given: the % may be the effect or the level left; procedure, shortened: as §2
[11] = tested on: Mus musculus; test: Antihyperlipidemic activity in db/db mouse assessed as reduction of serum triglyceride level at 3 mg/kg, po qd for 14 days relative to control; type: functional; design: scale not given: the % may be the effect or the level left; procedure, shortened: as §2

| Structure (SMILES) | Emax [1] | Emax [4] | further results |
| --- | --- | --- | --- |
| C/C(=N\OCc1nc(-c2ccc(C)cc2)oc1C)c1ccc(OCC(=O)O)c(C)c1 | 45.3% | 67.6% | EC50 [2]: 150 nM; EC50 [3]: 400 nM; EC50 [5]: 300 nM |
| C/C(=N\OCc1nc(-c2ccc(C)cc2)oc1C)c1ccc(OCC(=O)O)cc1 | 51.1% | 48.1% | – |
| CC/C(=N\OCc1sc(-c2ccc(C(F)(F)F)cc2)nc1C)c1ccc(OCC(=O)O)cc1 | 97.5% | 41.4% | – |
| Cc1ccc(-c2nc(CO/N=C(/c3ccc(OCC(=O)O)c(C)c3)C3CCCCC3)c(C)o2)cc1 | 14.1% | 56.6% | – |
| CCC/C(=N\OCc1nc(-c2ccc(C)cc2)oc1C)c1ccc(OCC(=O)O)c(C)c1 | 33.3% | 46.8% | – |
| C/C(=N\OCc1sc(-c2ccc(C(F)(F)F)cc2)nc1C)c1ccc(OCC(=O)O)cc1 | 86.2% | 60.6% | – |
| C/C(=N\OCc1sc(-c2ccc(C(F)(F)F)cc2)nc1C)c1ccc(OCC(=O)O)c(C)c1 | 99.8% | 90.1% | EC50 [2]: 8 nM; EC50 [3]: 6 nM; EC50 [5]: 10 nM; Activity [6]: -23.2%; Activity [7]: -36.5%; Activity [8]: Active; Activity [9]: Active |
| Cc1cc(/C(=N/OCc2sc(-c3ccc(C(F)(F)F)cc3)nc2C)C2CCCCC2)ccc1OCC(=O)O | 57.9% | 98.7% | EC50 [2]: 1600 nM; EC50 [3]: 1000 nM; EC50 [5]: 700 nM |
| CC/C(=N\OCc1sc(-c2ccc(C(F)(F)F)cc2)nc1C)c1ccc(OCC(=O)O)c(C)c1 | 96.4% | 61.9% | EC50 [2]: 120 nM; EC50 [3]: 800 nM; EC50 [5]: 800 nM |
| CC/C(=N\OCc1nc(-c2ccc(C)cc2)oc1C)c1ccc(OCC(=O)O)cc1 | 68.5% | 49.2% | – |
| CCC/C(=N\OCc1sc(-c2ccc(C(F)(F)F)cc2)nc1C)c1ccc(OCC(=O)O)c(C)c1 | 58.7% | 48.3% | – |
| CCC/C(=N\OCc1nc(-c2ccccc2)oc1C)c1ccc(OCC(=O)O)c(C)c1 | 14.1% | 51.7% | – |
| CC(C)(Oc1ccc(CCNC(=O)c2ccc(Cl)cc2)cc1)C(=O)O [BEZAFIBRATE] | – | – | EC50 [3]: 57200 nM; EC50 [5]: 18900 nM |
| C/C(=N\OCc1nc(-c2ccccc2)oc1C)c1ccc(OCC(=O)O)c(C)c1 | 84.5% | 74.5% | EC50 [2]: 500 nM; EC50 [3]: 300 nM; EC50 [5]: 800 nM; Activity [6]: -59.9%; Activity [7]: -52.4%; Activity [8]: Active; Activity [9]: Active |
| CC/C(=N\OCc1nc(-c2ccccc2)oc1C)c1ccc(OCC(=O)O)cc1 | 42.5% | 46.4% | – |
| Cc1cc(SCc2sc(-c3ccc(C(F)(F)F)cc3)nc2C)ccc1OCC(=O)O | 76.9% | – | – |
| CC/C(=N\OCc1nc(-c2ccccc2)oc1C)c1ccc(OCC(=O)O)c(C)c1 | 56.4% | 72.3% | – |
| Cc1cc(/C(=N/OCc2nc(-c3ccccc3)oc2C)C2CCCCC2)ccc1OCC(=O)O | 9.7% | 58.8% | – |
| CC/C(=N\OCc1nc(-c2ccc(C)cc2)oc1C)c1ccc(OCC(=O)O)c(C)c1 | 72.6% | 56.3% | – |
| CCO[C@@H](Cc1ccc(OCCc2ccc(OS(C)(=O)=O)cc2)cc1)C(=O)O [TESAGLITAZAR] | – | – | Activity [10]: -60.2%; Activity [11]: -54.4% |
| C/C(=N\OCc1nc(-c2ccccc2)oc1C)c1ccc(OCC(=O)O)cc1 | 58.8% | 52.1% | – |
